M5 antag = blocks acetylcholine activation of human M5 receptor. inhibition, % at 3 µM. CHO-hM5 cells, Fluo-8 calcium fluorescence, ACh EC80. AID 624040. actives 0.59% (n = 360,000);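 active means inhibition above a per-plate cutoff, the mean of that plate's test compounds plus 3 SD, cut at about 27% in these data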
M5 ag = agonists of human muscarinic M5 receptor (CHRM5); CHO-K1 hM5 cells, Fluo-8 calcium fluorescence; 0% DMSO wells, 100% maximal acetylcholine response; activation, % at 3 µM; actives 0.19% (n = 360,000); AID 624037;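 active means activation above the run's mean over test compounds plus 3 SD, cut at about 23% in these data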;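 further: signal is peak over basal fluorescence ratio across the kinetic read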
M4 PAM = CHRM4 positive allosteric modulation. AID 624126. activation, % at 3 µM. CHO-K1 hM4/Gqi5, Fluo-8 calcium fluorescence, ACh EC20; 0% = ACh EC20, 100% = maximal ACh. actives 0.4% (n = 360,000);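 active means activation above its plate's cutoff, the mean activation of sample wells plus 3 SD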
Target sequence (P08173 whole entry, looked up): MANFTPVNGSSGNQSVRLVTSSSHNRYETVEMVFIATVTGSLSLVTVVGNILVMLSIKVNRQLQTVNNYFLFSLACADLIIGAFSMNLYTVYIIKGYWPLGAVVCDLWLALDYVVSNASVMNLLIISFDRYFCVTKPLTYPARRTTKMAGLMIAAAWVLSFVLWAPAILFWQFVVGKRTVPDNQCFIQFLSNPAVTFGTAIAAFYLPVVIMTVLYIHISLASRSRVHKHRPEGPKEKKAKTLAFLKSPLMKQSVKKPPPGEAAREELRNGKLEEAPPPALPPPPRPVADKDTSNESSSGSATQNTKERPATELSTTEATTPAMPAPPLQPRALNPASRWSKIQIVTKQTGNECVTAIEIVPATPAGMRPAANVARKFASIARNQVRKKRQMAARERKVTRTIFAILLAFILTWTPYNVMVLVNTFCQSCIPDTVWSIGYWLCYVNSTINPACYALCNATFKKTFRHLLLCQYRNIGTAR
CHRM5 PAM = positive allosteric modulators of human muscarinic M5 receptor; actives 0.3% (n = 360,000); CHO-K1 hM5, Fluo-8 calcium, ACh EC20 PAM; 0% = ACh EC20, 100% = ACh EC100; P08912; activation, % at 3 µM; AID 624038;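 active means activation above the run cutoff, the mean activation of all test compounds plus 3 SD, cut at about 18% in these data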
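Test system: CHO-K1 hM5 cells / Doses: single-point, 3 µM nominal / Times: Post-acetylcholine fluorescence recording 140 s / Technique: Fluo-8 calcium fluorescence / Measure: Max/basal fluorescence ratio as % of EC20–EC100 ACh window / Benchmarks: low control EC20 acetylcholine (0%), high control EC100 acetylcholine (100%) / Replicates: one well per compound, no replicates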
CHRM4 antagonist = CHRM4 antagonism in calcium assay. CHO-hM4 cells, ACh EC80, Fluo-8 calcium fluorescence. P08173. inhibition, % at 3 µM. actives 0.73% (n = 360,000). AID 624125;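 active means inhibition above its plate's cutoff, the mean inhibition of sample wells plus 3 SD, cut at about 27% in these data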
CHRM4 agonist = CHRM4 agonism in calcium assay | actives 0.14% (n = 360,000) | AID 624127 | activation, % at 3 µM | P08173 | CHO-K1 hM4/Gqi5, Fluo-8 calcium fluorescence; vehicle 0%, full acetylcholine response 100%;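 active means activation above the run mean over all test wells plus 3 SD, cut at about 32% in these data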;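 further: peak over basal fluorescence ratio per well then scaled between controls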
A number is an active result. Shown are actives, neighbours in structure and some others; about 1.8% of the full set was active somewhere.

`Cc1ccc(SC(=O)c2c([N+](=O)[O-])c(C)nn2C)cc1` gave M5 antag inactive, M5 ag inactive, M4 PAM inactive, CHRM5 PAM inactive, CHRM4 antagonist 56.9 and CHRM4 agonist inactive.
`CC(C)N(C)Cc1nnnn1CC(=O)NCCc1cccc(C(F)(F)F)c1` gave M5 antag inactive, M5 ag inactive, M4 PAM inactive, CHRM5 PAM 22, CHRM4 antagonist inactive and CHRM4 agonist inactive.
Screening Cc1ccc2c(C)c(C(=O)NCc3ccc(S(N)(=O)=O)cc3)oc2c1C returned M5 antag inactive, M5 ag inactive, M4 PAM inactive, CHRM5 PAM 27, CHRM4 antagonist inactive and CHRM4 agonist inactive.
Screening CCn1c(C)nc2cc(S(N)(=O)=O)ccc21 returned M5 antag inactive, M5 ag inactive, M4 PAM inactive, CHRM5 PAM inactive, CHRM4 antagonist inactive and CHRM4 agonist inactive.
`CCOC(=O)C1CCN(CC(=O)Nc2cc(S(=O)(=O)N3CCOCC3)ccc2C)CC1` gave M5 antag inactive, M5 ag inactive, M4 PAM inactive, CHRM5 PAM 19, CHRM4 antagonist inactive and CHRM4 agonist inactive.
For O=C(Nc1ccc(N2CCOCC2)c(F)c1)c1cccs1 the results were M5 antag inactive, M5 ag inactive, M4 PAM inactive, CHRM5 PAM inactive, CHRM4 antagonist inactive and CHRM4 agonist inactive.
Screening CCOC(=O)c1ccc(NC(=O)Nc2nc3ccccc3s2)cc1 returned M5 antag inactive, M5 ag inactive, M4 PAM inactive, CHRM5 PAM inactive, CHRM4 antagonist 61 and CHRM4 agonist inactive.
CC(C(=O)NC(=O)NC1CCCCC1)N(C)CC(=O)Nc1ccc(F)c(F)c1F (stereo unspecified) was read as M5 antag inactive, M5 ag inactive, M4 PAM inactive, CHRM5 PAM inactive, CHRM4 antagonist inactive and CHRM4 agonist inactive.
For Cc1c(N=Cc2c(O)n(C)c(=O)c3ccccc23)c(=O)n(-c2ccccc2)n1C the results were M5 antag inactive, M5 ag inactive, M4 PAM inactive, CHRM5 PAM inactive, CHRM4 antagonist inactive and CHRM4 agonist inactive.
For O=S(=O)(Nc1ccncc1Cl)c1ccc2ccccc2c1 the results were M5 antag inactive, M5 ag inactive, M4 PAM inactive, CHRM5 PAM inactive, CHRM4 antagonist inactive and CHRM4 agonist inactive.
For O=C(C[n+]1ccccc1)Nc1ccc(Oc2ccccc2)cc1 the results were M5 antag inactive, M5 ag inactive, M4 PAM inactive, CHRM5 PAM inactive, CHRM4 antagonist 47 and CHRM4 agonist inactive.
CCOc1cc(/C=C2\SC(=S)N(C(C(=O)O)c3ccccc3)C2=O)ccc1O (stereo unspecified) was read as M5 antag inactive, M5 ag 61.1, M4 PAM inactive, CHRM5 PAM inactive, CHRM4 antagonist inactive and CHRM4 agonist 52.1.
COc1ccc(C2=Nn3c(nnc3-c3ccccc3OC)SC2)cc1OCC1CC1 was read as M5 antag inactive, M5 ag inactive, M4 PAM inactive, CHRM5 PAM inactive, CHRM4 antagonist inactive and CHRM4 agonist inactive.
Screening COc1ccccc1-c1cccc([C@@H]2C[C@H]3[C@H](CON3C)CN2C(=O)C(C)(C)C)c1 returned M5 antag inactive, M5 ag inactive, M4 PAM inactive, CHRM5 PAM inactive, CHRM4 antagonist inactive and CHRM4 agonist inactive.
`CCN1/C(=C/c2ccc3cccc(C)c3[n+]2CC)Sc2ccccc21` gave M5 antag 27, M5 ag inactive, M4 PAM inactive, CHRM5 PAM inactive, CHRM4 antagonist 31 and CHRM4 agonist inactive.
O=C(CCc1ccccc1)NC(NC(=S)Nc1ccc(Br)cc1)C(Cl)(Cl)Cl (stereo unspecified) was read as M5 antag inactive, M5 ag inactive, M4 PAM inactive, CHRM5 PAM inactive, CHRM4 antagonist inactive and CHRM4 agonist inactive.
CC(C)CCN1CC(C(=O)NCc2ccc(F)cc2)CC1=O (stereo unspecified) was read as M5 antag inactive, M5 ag inactive, M4 PAM inactive, CHRM5 PAM inactive, CHRM4 antagonist inactive and CHRM4 agonist inactive.
O=C(/C=C/[C@H]1O[C@@H](n2ccc(=O)[nH]c2=O)[C@H](O)[C@@H]1O)N1CCN(Cc2ccc(F)cc2)CC1 was read as M5 antag inactive, M5 ag inactive, M4 PAM inactive, CHRM5 PAM inactive, CHRM4 antagonist inactive and CHRM4 agonist inactive.
O=C(N/N=C/c1ccccn1)c1cccs1 was read as M5 antag inactive, M5 ag inactive, M4 PAM inactive, CHRM5 PAM inactive, CHRM4 antagonist inactive and CHRM4 agonist inactive.
C=CCN(C(=O)C1CC(=O)N(C2CCCC2)C1)c1nc(-c2ccc(S(C)(=O)=O)cc2)cs1 (stereo unspecified) was read as M5 antag inactive, M5 ag inactive, M4 PAM inactive, CHRM5 PAM inactive, CHRM4 antagonist inactive and CHRM4 agonist 32.1.
`C#Cc1ccc([C@@H]2C=C(C(=O)N3CCN(Cc4ccc5c(c4)OCO5)CC3)O[C@H](OCC)[C@H]2CCCO)cc1` gave M5 antag inactive, M5 ag inactive, M4 PAM inactive, CHRM5 PAM inactive, CHRM4 antagonist inactive and CHRM4 agonist inactive.
`CC(=O)Nc1ccc2nc(-c3ccc(Br)o3)[nH]c2c1` gave M5 antag inactive, M5 ag inactive, M4 PAM 22.9, CHRM5 PAM inactive, CHRM4 antagonist inactive and CHRM4 agonist inactive.
CCN1CCN(c2ccc(S(=O)(=O)N3CCCCC3)cc2NC(=O)Cc2ccccc2)CC1 was read as M5 antag inactive, M5 ag inactive, M4 PAM inactive, CHRM5 PAM inactive, CHRM4 antagonist inactive and CHRM4 agonist inactive.
Screening CSC1=NCCN1CCOc1ccccc1 returned M5 antag inactive, M5 ag inactive, M4 PAM inactive, CHRM5 PAM inactive, CHRM4 antagonist inactive and CHRM4 agonist inactive.
For CCOC(=O)CSc1nc(NC#N)nc(N(CC)CC)n1 the results were M5 antag inactive, M5 ag inactive, M4 PAM inactive, CHRM5 PAM 19, CHRM4 antagonist inactive and CHRM4 agonist inactive.
`CC[C@]12c3[nH]c4cc(CCC(=O)N(C)C)ccc4c3CCN1C(=O)[C@@H](CC(=O)NCCc1ccccn1)C[C@@H]2C(=O)N1CCN(C(=O)C2CC2)CC1` gave M5 antag inactive, M5 ag inactive, M4 PAM inactive, CHRM5 PAM inactive, CHRM4 antagonist inactive and CHRM4 agonist inactive.
`O=C(NCCCNC(=O)c1cnccn1)c1ccc(Cl)c(Cl)c1` gave M5 antag inactive, M5 ag inactive, M4 PAM inactive, CHRM5 PAM inactive, CHRM4 antagonist 60 and CHRM4 agonist inactive.
Screening O=C(CSc1nnc2ccccn12)Nc1ccc2c(c1)OCCO2 returned M5 antag inactive, M5 ag inactive, M4 PAM inactive, CHRM5 PAM inactive, CHRM4 antagonist inactive and CHRM4 agonist inactive.
